Measured values gathered from unrelated publications.
Lines come from different studies, so protocols differ.
PSMB8: Proteasome subunit beta type-8 (PSMB8, Homo sapiens, UniProt P28062)
PDGFRB: Platelet-derived growth factor receptor beta (PDGFRB, Homo sapiens, UniProt P09619)
TYMS: Thymidylate synthase (TYMS, Homo sapiens, UniProt P04818)
PTGS2: Prostaglandin G/H synthase 2 (PTGS2, Homo sapiens, UniProt P35354)
DHODH: Dihydroorotate dehydrogenase (quinone), mitochondrial (DHODH, Homo sapiens, UniProt Q02127)
EPHA7: Ephrin type-A receptor 7 (EPHA7, Homo sapiens, UniProt Q15375)

| Structure (SMILES) | target | test | setting | IC50 [µM] |
| --- | --- | --- | --- | --- |
| CC/C(=N\NC(=O)C(C)Nc1ccccc1)c1ccc(O)c(C)c1O (centres unmarked) | Ribosomal protein S6 kinase beta-1 (RPS6KB1, Homo sapiens, UniProt P23443) | enzyme activity, inhibitor | – | 0.0335 |
| Oc1ccc(Cl)cc1Nc1nc(NCC2CCCO2)c2ccccc2n1 (centres unmarked) | Lysosomal acid glucosylceramidase (GBA1, Homo sapiens, UniProt P04062, R534H) | enzyme activity, inhibitor, fluorescence | pH 5.9 | 1.5 |
| Cc1ncc(C(=O)N[C@@H](CC2CCC(C3CCCCC3)CC2)C(=O)N[C@@H](CC(C)C)C(=O)N[C@H](/C=C/S(C)(=O)=O)Cc2ccc(CN)cc2)s1 (some centres unmarked) | PSMB8 | enzyme activity, inhibitor | lysate | > 10 |
| Cc1cnc(-c2ccc(-c3ccc(NC(=O)Nc4c(F)cc(F)cc4F)cc3F)c3c2C(=O)NC3)[nH]1 | PDGFRB | enzyme activity, inhibitor | – | 0.0104 |
| CCCCCCCC(=O)N[C@H](CN1CCCC1)[C@H](O)c1ccc2c(c1)OCCO2 | Lysosomal acid glucosylceramidase (GBA1, Homo sapiens, UniProt P04062) | enzyme activity, inhibitor | – | 15 |
| COc1ccc(S(=O)(=O)ON=C2C=C(C)C(=O)C(C)=C2)cc1 | CREB-binding protein (CREBBP, Homo sapiens, UniProt Q92793) | enzyme activity, inhibitor, radiometric | – | > 100 |
| COc1ccc(C[C@H](NC(=O)[C@H](C)NC(=O)CN2CCOCC2)C(=O)N[C@@H](CC2CCC(OC)CC2)C(=O)[C@@]2(C)CO2)cc1 (some centres unmarked) | PSMB8 | enzyme activity, inhibitor | lysate | 3.98 |
| Nc1nc(N)c2nc(CNc3ccc(C(=O)N4CCC(C(=O)O)CC4)cc3)cnc2n1 | TYMS | enzyme activity, inhibitor | – | 67 |
| O=C(CSc1ncn[nH]1)Nc1ccc(C23CC4CC(CC(C4)C2)C3)cc1 | Transcriptional enhancer factor TEF-4 (TEAD2, Homo sapiens, UniProt Q15562) | enzyme activity, inhibitor | – | 0.71 |
| N#Cc1ccc(COc2cccc(C3CCN(Cc4nc5ccc(C(=O)O)cc5n4C[C@@H]4CCO4)CC3)n2)c(F)c1 | Glucagon receptor (GCGR, Homo sapiens, UniProt P47871) | cAMP, antagonist | – | > 20 |
| Cc1cccn2c(Nc3ccc(Cl)cc3)c(-c3ccc(S(C)(=O)=O)cc3)nc12 | PTGS2 | enzyme activity, inhibitor | – | 0.14 |
| CC(C)C[C@H](NC(=O)[C@H](CC(C)C)NC(=O)[C@H](Cc1ccccc1)NC(=O)CN=[N+]=[N-])C(=O)N[C@H](/C=C/S(C)(=O)=O)Cc1ccc(CN)cc1 | PSMB8 | enzyme activity, inhibitor | lysate | 1.3 |
| CN1CCN(c2ccc(Nc3ncc4cc(C#N)c(=O)n(C5CCCC5)c4n3)cc2)CC1 | Ephrin type-B receptor 3 (EPHB3, Homo sapiens, UniProt P54753) | enzyme activity, inhibitor | – | 2.54 |
| COc1ccc(C[C@H](NC(=O)[C@H](C)NC(=O)CN2CCOCC2)C(=O)N[C@@H](CC2CCC(C(F)(F)F)CC2)C(=O)[C@@]2(C)CO2)cc1 (some centres unmarked) | PSMB8 | enzyme activity, inhibitor | lysate | 0.191 |
| O=c1c2cc(Br)c(Br)n2cc2n1CCC2 | Proteasome subunit beta type-8, chymotrypsin-like site (PSMB8, Homo sapiens, UniProt P28062) | enzyme activity, inhibitor | – | > 100 |
| Nc1ncnc2c1ncn2[C@@H]1O[C@H](CSCCNC(=O)NCc2ccccc2)[C@@H](O)[C@H]1O | Protein arginine N-methyltransferase 7 (PRMT7, Homo sapiens, UniProt Q9NVM4) | enzyme activity, inhibitor, radiometric | – | < 2.4 |

| Structure (SMILES) | target | test | setting | IC50 [µM] |
| --- | --- | --- | --- | --- |
| Cc1cc(Nc2cc3ncccc3c(N[C@@H]3C[C@H]4CC[C@@H](C3)N4CCC#N)n2)n[nH]1 | PDGFRB | target engagement in cells, inhibitor, BRET | – | > 10 |
| Cc1nc(NC2CCc3cc(Cl)ccc3C2)c2c(C)noc2n1 (centres unmarked) | DHODH | enzyme activity, inhibitor, absorbance | – | > 100 |
| Cc1ncc(C(=O)N[C@@H](CC(C)C)C(=O)N[C@@H](CC2CCC3CCCCC3C2)C(=O)N[C@H](/C=C/S(C)(=O)=O)Cc2ccc(CN)cc2)s1 (some centres unmarked) | PSMB8 | enzyme activity, inhibitor | lysate | 3.24 |
| CS(=O)(=O)c1ccc(-c2nc3ccccn3c2Nc2ccccc2)cc1 | PTGS2 | enzyme activity, inhibitor | – | 0.07 |
| Cc1ccc(NC(=O)c2ccc(C)c(C(F)(F)F)c2)cc1C#Cc1nn(C2CCC(O)CC2)c2ncnc(N)c12 (centres unmarked) | EPHA7 | enzyme activity, inhibitor, radiometric | – | 0.143 |
| Cc1nc(Nc2ccc(C)c(Cl)c2)c2c(C)noc2n1 | DHODH | enzyme activity, inhibitor, absorbance | – | > 50 |
| NC(=O)C1CCN(C(=O)c2ccc(NCc3cnc4nc(N)nc(N)c4n3)cc2)CC1 | TYMS | enzyme activity, inhibitor | – | 42 |
| Oc1ccc2ccccc2n1 | Serum paraoxonase/arylesterase 1 (PON1, Homo sapiens, UniProt P27169) | enzyme activity, inhibitor | – | 4.4 |
| COc1ccc(C[C@H](NC(=O)[C@H](C)NC(=O)CN2CCOCC2)C(=O)N[C@H](C(=O)[C@@]2(C)CO2)C2CCCCC2)cc1 | PSMB8 | enzyme activity, inhibitor | lysate | > 10 |
| CCn1ncc2c1-c1cnc(N)c(c1)O[C@H](C)c1cc(F)ccc1-c1nn(C)nc1C2 | EPHA7 | enzyme activity, inhibitor, radiometric | – | 0.379 |
| Cc1nc(Nc2ccc(S(F)(F)(F)(F)F)cc2)c2c(C)noc2n1 | DHODH | enzyme activity, inhibitor, absorbance | – | > 50 |
| CC(C)=CCC[C@@H](C)c1ccc(C)c(O)c1 | UDP-glucuronosyltransferase 1A1 (UGT1A1, Homo sapiens, UniProt P22309) | enzyme activity, inhibitor | 90 min | 11.3 |
| CC(C)C[C@H](NC(=O)c1cc(Cl)ccc1Cl)C(=O)N[C@@H](CC(C)C)C(=O)N[C@H](/C=C/S(C)(=O)=O)Cc1ccc(CN)cc1 | PSMB8 | enzyme activity, inhibitor | lysate | 1.83 |
| O=C(O)C1=CC(=C(c2ccc(O)c(C(=O)O)c2)c2ccc(O)c(C(=O)O)c2)C=CC1=O | PFKM (Oryctolagus cuniculus, UniProt P00511) | enzyme activity, inhibitor | – | 3.92 |
| Cc1ncc(C(=O)N[C@@H](CC(C)C)C(=O)N[C@@H](CC2CCC(C3CCCCC3)CC2)C(=O)N[C@H](/C=C/S(C)(=O)=O)Cc2ccc(CN)cc2)s1 (some centres unmarked) | PSMB8 | enzyme activity, inhibitor | lysate | > 10 |
| CCOc1ccc2c(-c3cc(C)nc(Nc4cc(OC)cc(C(F)(F)F)c4)n3)cnn2n1 | Dual specificity tyrosine-phosphorylation-regulated kinase 3 (DYRK3, Homo sapiens, UniProt O43781) | enzyme activity, inhibitor | – | > 10 |
